Screening results as filed in PubChem.
M5 ag: CHRM5 agonism in calcium assay; P08912; CHO-K1 hM5 cells, Fluo-8 calcium fluorescence; 0% DMSO wells, 100% maximal acetylcholine response; activation, % at 3 µM; 0.19% of 360,000 active; AID 624037;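 active = activation above the run's mean over test compounds plus 3 SD, cut at about 23% in these data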;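 also: signal is peak over basal fluorescence ratio across the kinetic read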
Target sequence (P08912 whole entry, looked up): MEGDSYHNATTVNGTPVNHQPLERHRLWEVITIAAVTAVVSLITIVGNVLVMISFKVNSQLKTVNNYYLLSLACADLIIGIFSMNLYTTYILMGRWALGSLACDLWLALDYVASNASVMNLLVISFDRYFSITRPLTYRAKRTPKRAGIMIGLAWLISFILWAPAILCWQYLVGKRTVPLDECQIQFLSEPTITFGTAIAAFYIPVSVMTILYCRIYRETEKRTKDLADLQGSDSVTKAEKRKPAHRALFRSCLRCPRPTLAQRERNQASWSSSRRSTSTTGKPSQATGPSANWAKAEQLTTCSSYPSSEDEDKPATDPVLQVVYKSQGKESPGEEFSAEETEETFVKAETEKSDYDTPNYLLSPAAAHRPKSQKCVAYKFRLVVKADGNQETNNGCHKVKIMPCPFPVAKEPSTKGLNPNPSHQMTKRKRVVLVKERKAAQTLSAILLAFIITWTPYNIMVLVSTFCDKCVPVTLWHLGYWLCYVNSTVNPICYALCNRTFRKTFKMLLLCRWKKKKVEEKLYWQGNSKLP
M5 PAM: positive allosteric modulators of human muscarinic M5 receptor. P08912. CHO-K1 hM5, Fluo-8 calcium, ACh EC20 PAM; 0% = ACh EC20, 100% = ACh EC100. activation, % at 3 µM. 0.3% of 360,000 active;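 active = activation above the run cutoff, the mean activation of all test compounds plus 3 SD, cut at about 18% in these data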
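System: CHO-K1 hM5 cells. Reagent: acetylcholine, EC20 level. Compound dosing: single dose, 3 µM nominal final test concentration. Timing: Post-acetylcholine fluorescence recording 140 s. Detection: Fluo-8 calcium fluorescence. Read-out: % activation, ACh-normalized. Benchmarks: ACh EC20 and EC100 wells. Repeats: singlicate, one well per test compound.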
CHRM4 antagonist: antagonists of human muscarinic M4 receptor (CHRM4). P08173. CHO-hM4 cells, ACh EC80, Fluo-8 calcium fluorescence. inhibition, % at 3 µM. 0.73% of 360,000 active;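 active = inhibition above its plate's cutoff, the mean inhibition of sample wells plus 3 SD, cut at about 27% in these data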
CHRM5 antagonist: antagonists of human muscarinic M5 receptor (CHRM5); inhibition, % at 3 µM; 0.59% of 360,000 active; P08912; CHO-hM5 cells, Fluo-8 calcium fluorescence, ACh EC80;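 active = inhibition above a per-plate cutoff, the mean of that plate's test compounds plus 3 SD, cut at about 27% in these data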
M4 ag: CHRM4 agonism in calcium assay; AID 624127; CHO-K1 hM4/Gqi5, Fluo-8 calcium fluorescence; vehicle 0%, full acetylcholine response 100%; activation, % at 3 µM; P08173; 0.14% of 360,000 active;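 active = activation above the run mean over all test wells plus 3 SD, cut at about 32% in these data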;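 also: peak over basal fluorescence ratio per well then scaled between controls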
M4 PAM: positive allosteric modulators of human muscarinic M4 receptor; activation, % at 3 µM; 0.4% of 360,000 active; AID 624126; CHO-K1 hM4/Gqi5, Fluo-8 calcium fluorescence, ACh EC20; 0% = ACh EC20, 100% = maximal ACh; P08173;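 active = activation above its plate's cutoff, the mean activation of sample wells plus 3 SD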
Each line names hits and unclear results; the compound was inactive in the other large screens. Shown are actives, neighbours in structure and some others; about 1.9% of the full set was active somewhere.

Cc1cc(Br)cc(Cl)c1OC(=O)c1ccncc1	none
CCc1nc2ccc(C(=O)NCCCn3ccnc3)cn2c1N(C)CCCc1ccccc1	CHRM4 antagonist 27.2
CC1(C(=O)NS(=O)(=O)c2ccc(F)cc2F)CCN1C(=O)c1cccc(F)c1 (stereo not drawn)	none
CCOc1ccccc1N1CCN(c2ncnc3scc(-c4ccc(OC)cc4)c23)CC1	CHRM4 antagonist 27
C1=CC2CC1CC2CN1CCN(c2ccccc2)CC1 (stereo not drawn)	none
COc1cccc(NC(=O)C2(C)CCN2C(=O)CC2CCCC2)c1 (stereo not drawn)	none
COC(=O)c1sccc1NC(=O)Nc1cc(C)cc(C)c1	CHRM5 antagonist 29
Nc1nnnn1N=C1CCCCC1	M5 PAM 29
c1ccc(N=NC2=NN(c3ccccc3)CS2)cc1	none
Cc1ccc(S(=O)(=O)N2CCC(C(=O)N3Cc4ccccc4C3)CC2)cc1	M5 PAM 18.8, M4 PAM 21.9
CCC1=C(OC(=O)N(CC)CC)N2C(=O)OC(=NCC3CC3)[C@]2(Cc2ccccc2)[C@H]2C1=CC[C@H]1C(=O)NC(=O)[C@H]12	none
CN(C(=O)c1cccc(NC(=O)Cc2cccc(NC(=O)C3CCN(C(=O)CCc4ccccc4)CC3)c2)c1)C1CC1	none
Cc1cc(C)c2c(N)c(C(=O)c3ccc(Cl)cc3)sc2n1	M4 PAM 28
CCCCNc1c(-c2cccc(-c3ccc(OC)cc3)c2)nc2ccc(C)cn12	CHRM4 antagonist 51.7, CHRM5 antagonist 34.3
OCC1(Cc2ccccc2)CCN(CCCC2CCCC2)CC1	CHRM4 antagonist 49
O=C(C1CCCO1)N1CCC(O)(c2ccccc2)CC1 (stereo not drawn)	M4 PAM 20
N#C/C(=C/c1ccc(-c2ccc(S(N)(=O)=O)cc2)o1)c1nc2ccccc2s1	M5 ag 32, CHRM4 antagonist 26, CHRM5 antagonist 48
CC(Oc1ccccc1)C(=O)N(CCC1=CCCCC1)c1c(N)n(Cc2ccccc2)c(=O)[nH]c1=O (stereo not drawn)	none
CCOC(=O)[C@H]1[C@H]2COc3ccc(OC)cc3[C@@H]2N2C(=O)CN(Cc3ccc(F)cc3)C(=O)[C@@]12C	CHRM4 antagonist 42
COCC1OC(OC(C)C(O)c2cnc3nc(N)[nH]c(=O)c3n2)C(O)C(OC)C1O (stereo not drawn)	none
c1coc(Cn2c(SCc3nc4ccccc4[nH]3)nnc2-c2cnccn2)c1	none
O=C(N/N=C/c1ccc(-c2ccc(Cl)c(C(=O)O)c2)o1)c1cc2c(ccc3ccccc32)o1	CHRM4 antagonist 26.5
COC(=O)N/N=C/c1ccc([N+](=O)[O-])o1	M4 PAM 30.2
CN1C(=O)CSC1=Nc1cccc(C(=O)O)c1	none
Cc1ccccc1N1CC(C(=O)Nc2ccncc2)CC1=O (stereo not drawn)	none
COc1ccc2[nH]c3c(=O)n(CCCN4CCOCC4)cnc3c2c1	M5 PAM 21
O=C(Nc1ccc(OC(F)(F)F)cc1)c1cccc(-n2cnnn2)c1	none
COC(=O)c1ccc(NC(=O)CNC(=O)c2sc3ccccc3c2Cl)cc1	M4 PAM 22
O=C(O)[C@@H]1CC(O)CN1C(=O)CCc1c[nH]c2ccccc12 (stereo partly drawn)	none
COc1ccc(C=O)cc1COc1ccccc1F	M4 PAM 21
CCCNC(=O)C1(C)CCCN(Cc2ccc3ccccc3c2)C1 (stereo not drawn)	none
CCCCc1ccc(S(=O)(=O)NC2CCS(=O)(=O)C2)cc1 (stereo not drawn)	M5 PAM 21
O=C1c2ccccc2C(=O)N1CC#CCN1CCN(C(c2ccccc2)c2ccccc2)CC1	none
c1ccc(N2[C@@H]3c4ccccc4C[C@H]2c2ccccc23)cc1	none
O=C(c1cccc(Br)c1)c1nc2ccccc2[nH]c1=O	none
CCc1c(-c2ccc(Cl)cc2)ncn1Cc1cccc(-c2ccccc2)c1	none
CC1(c2ccccc2)NC(=O)N(CC(=O)Nc2ccc(S(=O)(=O)NC3=NCCCCC3)cc2)C1=O (stereo not drawn)	none
CNC(=O)COc1coc(CN2CCN(c3cccc(Cl)c3)CC2)cc1=O	none
CCc1ccc(NC(=O)Cn2cc([N+](=O)[O-])nc2C)cc1	M5 PAM 21
C[C@H](CO)N1C[C@H](C)[C@H](CN(C)C(=O)Cc2cccnc2)Oc2ncc(Br)cc2C1=O	none
CC(C)c1ccc(CN2CCC(Oc3ccc(C(=O)N4CCCC4)cc3)CC2)cc1	CHRM4 antagonist 31, CHRM5 antagonist 30
CC(C)C[C@H]1CN(CCCC[C@@H]2CNC(=O)C(=O)N2CCc2ccccc2)C(=O)C(=O)N1CCc1ccc(O)cc1	none
Cc1ccccc1CN1CCN(CC2CC3C=CC2C3)CC1 (stereo not drawn)	CHRM4 antagonist 44
CCOC(=O)C1CCCN(CC(=O)Nc2cc(C)cc(C)c2)C1 (stereo not drawn)	none
CC(=O)c1c(N)c(C#N)c(C)n1-c1ccc(Br)cc1	M5 PAM 35, CHRM5 antagonist 27
CCOc1ccc(NC(=O)Nc2ccc3nsnc3c2)cc1	CHRM5 antagonist 33
O=C(CN1C(=O)COc2ccccc21)c1cccc(Cl)c1	CHRM4 antagonist 31
CC(NCc1ccc2c(c1)OCO2)C(=O)N1CCc2ccccc21 (stereo not drawn)	M4 PAM 22.9
CCN(CC)c1ccc(/C=C(/C#N)C(=O)NCc2ccccc2)o1	M5 ag 30
N#Cc1ccc2[nH]cc(C3c4cc(F)ccc4C=C(c4ccsc4)N3c3ccc(C#CCCO)cc3)c2c1 (stereo not drawn)	CHRM4 antagonist 41.4
COc1ccc(N2CCN(C3CCCN(C(=O)CN4CCOC4=O)C3)CC2)cc1 (stereo not drawn)	none
COc1ccc(CCNC(=O)c2cc(-c3cc(C)cc(C)c3O)n[nH]2)cc1OC	CHRM4 antagonist 39
O=C(NNc1ccccc1Br)C(O)(c1cccc(C(F)(F)F)c1)c1cccc(C(F)(F)F)c1	CHRM5 antagonist 29
COCc1c(C(=O)OCc2nc3ccsc3c(=O)[nH]2)oc2ccccc12	none
COCCCNC(=O)CCc1c(C)c2cc3c(C)coc3cc2oc1=O	none
CC(C)C(=O)NCCn1ccc2ccccc21	M4 PAM 30
N#CCCN1CCN(CCC#N)C1=S	M5 ag 30
Cc1ccc(C)c(N/C(N)=N/c2nc(C)cc(C)n2)c1	M5 ag 30, CHRM4 antagonist 66, M4 ag 91
CN(c1ccccc1)S(=O)(=O)c1ccc(Cl)c(C(=O)OCC(=O)c2c(N)n(C)c(=O)n(C)c2=O)c1	none
CN1CCC(OC(=O)c2ccccc2)CC1	none
O=C(O)c1ccc(CNCc2cccc(Cl)c2Cl)cc1	M4 PAM 28
O=C(Nc1oc2ccc(Cl)cc2c(=O)c1-c1ccc(F)cc1)c1ccco1	none
O=C1N[C@@H](Cc2c[nH]c3ccccc23)COC(=O)[C@@H](Cc2ccc(F)cc2)C/C=C\C[C@H]1CC(=O)N(CCO)Cc1ccccc1	CHRM4 antagonist 28
